# Assay results from ChEMBL document CHEMBL4428038, “Overcoming chloroquine resistance in malaria: Design, synthesis and structure-activity relationships of novel chemoreversal agents” (Eur J Med Chem, 2016).
# Active and inactive are the calls of the source. The rule behind the calls is not given here.
# Key:
# Plasmodium falciparum [1] = assay: Intrinsic antimalarial activity against chloroquine/artemisinin-resistant Plasmodium falciparum NHP4773 harboring CRT K76T mutant assessed as reduction in parasite viability at 500 nM; format: functional, organism-based
# Plasmodium falciparum [2] = assay: Intrinsic antimalarial activity against chloroquine/artemisinin-resistant Plasmodium falciparum ARS233 harboring CRT K76T mutant assessed as reduction in parasite viability at 500 nM; format: functional, organism-based
# Plasmodium falciparum [3] = assay: Intrinsic antimalarial activity against chloroquine-resistant Plasmodium falciparum NHP4559 harboring CRT K76T mutant assessed as reduction in parasite viability at 500 nM; format: functional, organism-based
# Plasmodium falciparum [4] = assay: Intrinsic antimalarial activity against chloroquine-resistant Plasmodium falciparum Dd2 isolate MRA-156 harboring CRT K76T mutant assessed as reduction in parasite viability at 500 nM; format: functional, organism-based
# Plasmodium falciparum K1 [5] = assay: Inhibition of CRT CVIET haplotype mutant in chloroquine-resistant Plasmodium falciparum K1 isolate MRA-159 assessed as reversal of chloroquine resistance by measuring reduction in chloroquine IC50 at 500 nM relative to chloroquine alone
# [6] = tested on: T1, Chloroquine resistance transporter (Plasmodium falciparum), Q9N623 [K76T]; assay: Inhibition of CRT K76T mutant in chloroquine/artemisinin-resistant Plasmodium falciparum ARS233 assessed as reversal of chloroquine resistance by measuring reduction in chloroquine IC50 at 500 nM relative to chloroquine alone
# T1 sequence (whole entry): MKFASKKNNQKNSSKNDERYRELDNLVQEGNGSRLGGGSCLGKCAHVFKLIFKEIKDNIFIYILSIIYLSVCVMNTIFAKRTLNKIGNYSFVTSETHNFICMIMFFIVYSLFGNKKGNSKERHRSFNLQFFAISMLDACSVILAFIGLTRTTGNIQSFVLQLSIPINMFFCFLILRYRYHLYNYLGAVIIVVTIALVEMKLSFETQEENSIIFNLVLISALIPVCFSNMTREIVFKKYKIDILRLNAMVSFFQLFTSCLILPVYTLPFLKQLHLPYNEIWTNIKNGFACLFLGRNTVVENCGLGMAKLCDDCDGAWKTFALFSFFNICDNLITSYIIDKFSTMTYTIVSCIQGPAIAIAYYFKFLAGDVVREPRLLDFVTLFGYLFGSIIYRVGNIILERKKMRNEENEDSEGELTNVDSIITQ
# [7] = tested on: Plasmodium falciparum 7G8; assay: Inhibition of CRT SVMNT haplotype mutant in intermediate chloroquine-resistant Plasmodium falciparum 7G8 isolate MRA-154 t assessed as reversal of chloroquine resistance by measuring reduction in chloroquine IC50 at 500 nM relative to chloroquine alone
# Plasmodium falciparum [8] = assay: Intrinsic antimalarial activity against intermediate chloroquine-resistant Plasmodium falciparum 7G8 isolate MRA-154 harboring CRT SVMNT haplotype mutant assessed as reduction in parasite viability at 500 nM; format: functional, organism-based
# Plasmodium falciparum [9] = assay: Intrinsic antimalarial activity against chloroquine-sensitive Plasmodium falciparum HB3 isolate MRA-155 assessed as reduction in parasite viability at 500 nM; format: functional, organism-based
# Plasmodium falciparum [10] = assay: Potentiation of chloroquine-induced antimalarial activity against chloroquine-sensitive Plasmodium falciparum 3D7 isolate MRA-102 assessed as reduction in chloroquine IC50 at 500 nM relative to chloroquine alone; format: functional
# [11] = tested on: T1, Chloroquine resistance transporter (Plasmodium falciparum), Q9N623 [K76T]; assay: Inhibition of CRT K76T mutant in chloroquine-resistant Plasmodium falciparum Dd2 isolate MRA-156 assessed as reversal of chloroquine resistance by measuring reduction in chloroquine IC50 at 500 nM relative to chloroquine alone
# Plasmodium falciparum [12] = assay: Intrinsic antimalarial activity against chloroquine-sensitive Plasmodium falciparum 3D7 isolate MRA-102 assessed as reduction in parasite viability at 500 nM; format: functional, organism-based
# [13] = tested on: T1, Chloroquine resistance transporter (Plasmodium falciparum), Q9N623 [K76T]; assay: Inhibition of CRT K76T mutant in chloroquine/artemisinin-resistant Plasmodium falciparum ARS272 assessed as reversal of chloroquine resistance by measuring reduction in chloroquine IC50 at 500 nM relative to chloroquine alone
# Plasmodium falciparum [14] = assay: Potentiation of chloroquine-induced antimalarial activity against chloroquine-sensitive Plasmodium falciparum HB3 isolate MRA-155 assessed as reduction in chloroquine IC50 at 500 nM relative to chloroquine alone; format: functional
# [15] = tested on: T1, Chloroquine resistance transporter (Plasmodium falciparum), Q9N623 [K76T]; assay: Inhibition of CRT K76T mutant in chloroquine/artemisinin-resistant Plasmodium falciparum NHP4773 assessed as reversal of chloroquine resistance by measuring reduction in chloroquine IC50 at 500 nM relative to chloroquine alone
# Plasmodium falciparum K1 [16] = assay: Inhibition of CRT CVIET haplotype mutant in Plasmodium falciparum K1 isolate MRA-159 infected in erythrocytes assessed as chloroquine-coumarin probe accumulation at 10 uM after 10 hrs by Hoechst 33342 staining based flow cytometry (reference value: 35.57 +/- 3.84%); format: cell-based; parameters: scale not given: the % may be the effect or the level left
# Outline: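 Infected erythrocyte cultures at 2.5% hematocrit and 7–12% parasitemia, synchronized to late-ring/early-trophozoite stage, were incubated with chloroquine-coumarin probe plus test agent for 10 h at 37 C. Cells were then washed, resuspended in PBS and read by flow cytometry (405 nm excitation, 450/50 filter). Hoechst-stained duplicate wells set parasitemia. Uptake = % infected erythrocytes fluorescent. Controls: PBS (negative), desipramine and parent compound (positive). ≥3 independent experiments; mean ± SEM.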
# [17] = Aqueous kinetic solubility of compound in pH 7.4 solution incubated for 24 hrs; format: physicochemical; conditions: aqueous solution pH 7.4, pH 7.4; read-out: Kinetic_solubility
# [18] = Resistance index, ratio of chloroquine IC50 for chloroquine-resistant Plasmodium falciparum K1 isolate MRA-159 CRT CVIET haplotype mutant to chloroquine IC50 for chloroquine-sensitive Plasmodium falciparum 3D7 isolate MRA-102 at 500 nM
# Outline: (§1)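 Chloroquine IC50 was measured with the chemoreversal agent fixed at 500 nM in K1 or 7G8 and in sensitive 3D7 (means, n = 3). The resistance ratio is the chloroquine IC50 in K1 or 7G8 divided by the chloroquine IC50 in 3D7.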
# Plasmodium falciparum [19] = assay: Intrinsic antimalarial activity against chloroquine-resistant Plasmodium falciparum K1 isolate MRA-159 harboring CRT CVIET haplotype mutant assessed as reduction in parasite viability at 500 nM; format: functional, organism-based
# [20] = Inhibition of CRT CVIET haplotype mutant in chloroquine-resistant Plasmodium falciparum K1 isolate MRA-159 assessed as reversal of chloroquine resistance by measuring reduction in chloroquine IC50 relative to chloroquine alone
# Outline: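 Chloroquine IC50 was determined in the presence of a fixed 500 nM chemoreversal agent, against chloroquine alone. The RMI is the ratio of chloroquine IC50 with agent to chloroquine IC50 alone. Mean of n = 3; two-tailed t test versus chloroquine without agent.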
# [21] = Resistance index, ratio of chloroquine IC50 for intermediate chloroquine-resistant Plasmodium falciparum 7G8 isolate MRA-154 CRT SVMNT haplotype mutant to chloroquine IC50 for chloroquine-sensitive Plasmodium falciparum 3D7 isolate MRA-102 at 500 nM; outline: as §1
# [22] = tested on: T1, Chloroquine resistance transporter (Plasmodium falciparum), Q9N623 [K76T]; assay: Inhibition of CRT K76T mutant in chloroquine-resistant Plasmodium falciparum NHP4559 assessed as reversal of chloroquine resistance by measuring reduction in chloroquine IC50 at 500 nM relative to chloroquine alone
# Plasmodium falciparum [23] = assay: Intrinsic antimalarial activity against chloroquine/artemisinin-resistant Plasmodium falciparum ARS272 harboring CRT K76T mutant assessed as reduction in parasite viability at 500 nM; format: functional, organism-based
SMILES,Activity (Plasmodium falciparum [1]),Activity (Plasmodium falciparum [2]),Activity (Plasmodium falciparum [3]),Activity (Plasmodium falciparum [4]),Ratio IC50 (Plasmodium falciparum K1 [5]),Ratio IC50 [6],Ratio IC50 [7],Activity (Plasmodium falciparum [8]),Activity (Plasmodium falciparum [9]),Ratio IC50 (Plasmodium falciparum [10]),Ratio IC50 [11],Activity (Plasmodium falciparum [12]),Ratio IC50 [13],Ratio IC50 (Plasmodium falciparum [14]),Ratio IC50 [15],Activity (Plasmodium falciparum K1 [16]) [%],Ratio IC50 [18],Activity (Plasmodium falciparum [19]),Ratio IC50 [21],Activity (Plasmodium falciparum [23]),other results
c1ccc2c(c1)CC(N1CCNCC1)c1ccccc1S2 (stereo unspecified),inactive,inactive,inactive,inactive,0.55,0.64,0.76,inactive,inactive,1.21,0.81,inactive,0.68,1,0.69,69.8,9.3,inactive,3.8,inactive,solubility kinetic at 24 h [17]: 87.1 µg/mL; EC50 [20]: 343 nM; Ratio IC50 [22]: 0.68
N[C@@H]1C2CCN(CC2)[C@@H]1C(c1ccccc1)c1ccccc1 (relative stereo),inactive,inactive,inactive,inactive,0.93,0.97,0.93,inactive,inactive,1.1,0.94,inactive,0.99,0.99,1.04,52.5,17.4,inactive,5.2,inactive,Ratio IC50 [22]: 0.98
NCC(c1ccccc1)c1ccccc1,inactive,inactive,inactive,inactive,0.45,0.53,0.69,inactive,inactive,1.11,0.59,inactive,0.37,1.1,0.54,56.4,8.4,inactive,3.8,inactive,EC50 [20]: 200 nM; Ratio IC50 [22]: 0.52
Clc1ccc2c(c1)C(N1CCNCC1)Cc1ccccc1S2 (stereo unspecified),inactive,inactive,inactive,inactive,0.69,0.71,0.88,inactive,inactive,1.14,0.83,inactive,0.76,0.93,0.73,79.6,12.4,inactive,4.8,inactive,solubility kinetic at 24 h [17]: 38.1 µg/mL; Ratio IC50 [22]: 0.73
NCC(CCN1CCC(O)CC1)(c1ccccc1)c1ccccc1,inactive,inactive,inactive,inactive,0.74,0.9,0.98,inactive,inactive,1.13,0.91,inactive,0.93,0.99,0.94,64.8,13.4,inactive,5.3,inactive,Ratio IC50 [22]: 0.95
N[C@@H]1C2CCN(CC2)[C@@H]1Cc1ccccc1 (relative stereo),inactive,inactive,inactive,inactive,–,–,–,inactive,inactive,–,–,inactive,–,–,–,40.1,–,inactive,–,inactive,–
N#CC(CCN1CCN(c2ccc(F)cc2)CC1)(c1ccccc1)c1ccccc1,inactive,inactive,inactive,inactive,–,–,–,inactive,inactive,–,–,inactive,–,–,–,49,–,inactive,–,inactive,–
N#CC(CCN1CCCCC1)(c1ccccc1)c1ccccc1,inactive,inactive,inactive,inactive,0.71,0.7,1,inactive,inactive,1.2,0.76,inactive,0.7,0.98,0.74,67,12.2,inactive,5.1,inactive,EC50 [20]: 295 nM; Ratio IC50 [22]: 0.66
N#CC(CCN1CCC(O)(c2ccc(Cl)cc2)CC1)(c1ccccc1)c1ccccc1,inactive,inactive,inactive,inactive,–,–,–,inactive,inactive,–,–,inactive,–,–,–,25.9,–,inactive,–,inactive,–
